The source of these data is ChEMBL document CHEMBL4152290, “1H-Benzo[d]imidazoles and 3,4-dihydroquinazolin-4-ones: Design, synthesis and antitubercular activity” (Eur J Med Chem, 2018).

Converted amounts (≈) assume the structure as drawn.

The subject of this experiment is Mycobacterium tuberculosis. The experiment in a line: Antitubercular activity against Mycobacterium tuberculosis H37Rv ATCC 27294 after 7 days by resazurin dye based assay. The format is functional. As to conditions: H37Rv ATCC 27294, 168 h. The essentials:
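Resazurin microtiter MIC in 7H9 with 10% ADC. Two-fold dilutions from 1 mg/mL DMSO stocks span 25.0–0.05, 10.0–0.02 or 0.02–0.0004 µg/mL, with 2.5% DMSO final. Inoculum is bead-declumped culture grown in 7H9/10% OADC/0.05% Tween 80, diluted to OD600 0.006. Plates run 7 days at 37 °C, then 0.01% resazurin for 48 h. MIC is the lowest concentration preventing the blue-to-pink change. Three independent tests.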
On the technique in general: The colour change of resazurin is a common sign of viable cells or microbes.
With `CC1CCC(NC(=O)CSc2nc3ccccc3[nH]2)CC1` (stereo not drawn), 41.2 µM (≈ 12.5 µg/mL) was the least that counted as inhibitory (MIC). Take `O=C(CSc1nc(O)c2ccccc2n1)N1CCCCC1`: the minimum inhibitory concentration (MIC) – broadly, the least concentration at which growth counts as inhibited – was more than 33 µM.

On to `Cc1ccc(NC(=O)CSc2nc3ccccc3c(=O)[nH]2)cc1`, for which the MIC was more than 30.7 µM.

Turning to `CC1CCCCC1NC(=O)CSc1nc2ccccc2[nH]1` (stereo not drawn), the minimal inhibitory concentration (MIC) was more than 33 µM. Then `COc1ccccc1NC(=O)CSc1nc2ccccc2[nH]1`, with more than 31.9 µM.

As for `O=C(CSc1nc2ccccc2c(=O)[nH]1)Nc1ccc(Cl)cc1`, the MIC worked out at 28.9 µM (≈ 9.99 µg/mL). For the compound `CCCCCCCc1ccc(NC(=O)CSc2nc3ccccc3[nH]2)cc1`, the MIC was more than 65.5 µM.

Regarding `O=C(CSc1nc2ccccc2c(=O)[nH]1)NC1CCCC1`, the MIC came out at 2.07 µM (≈ 0.628 µg/mL). Then `O=C(CSc1nc2ccccc2c(=O)[nH]1)NCc1ccccc1`, with 4.8 µM (≈ 1.56 µg/mL). Then `O=C(CSc1nc(O)c2ccccc2n1)Nc1ccc(Br)cc1`, with more than 25.6 µM; and `O=C(CSc1nc2ccccc2c(=O)[nH]1)Nc1ccc2ccccc2c1`, with more than 27.7 µM. With `O=C(CSc1nc2ccccc2c(=O)[nH]1)N[C@H]1CCc2ccccc2C1` the figure was more than 27.4 µM. Take `CCCCCc1ccc(NC(=O)CSc2nc3ccccc3c(=O)[nH]2)cc1`: the MIC amounted to 26.2 µM (≈ 10 µg/mL).

The compound `C[C@@H](NC(=O)CSc1nc2ccccc2c(=O)[nH]1)C1CCCCC1` returned an MIC of more than 28.9 µM. `CCCCCc1ccc(NC(=O)CSc2nc3ccccc3[nH]2)cc1` gave an MIC of more than 70.7 µM. With `O=C(CSc1nc2ccccc2c(=O)[nH]1)Nc1ccc(I)cc1` the figure was more than 22.9 µM; with `O=C(CSc1nc2ccccc2c(=O)[nH]1)Nc1ccc(F)cc1`, more than 30.4 µM; with `O=C(CSc1nc2ccccc2c(=O)[nH]1)N[C@@H]1CCc2ccccc2C1`, 17.1 µM (≈ 6.25 µg/mL). With `CCCc1ccc(NC(=O)CSc2nc3ccccc3c(=O)[nH]2)cc1` the figure was more than 28.3 µM; with `COc1ccc(NC(=O)CSc2nc3ccccc3c(=O)[nH]2)cc1`, more than 29.3 µM; with `CN(C(=O)CSc1nc2ccccc2c(=O)[nH]1)C1CCCCC1`, more than 75.4 µM. For `O=C(CSc1nc2ccccc2[nH]1)NC1CCCCC1`, the MIC was more than 31.3 µM. `O=C(CSc1nc2ccccc2[nH]1)NCC1CCCCC1`: inhibition of growth (MIC) required 82.4 µM (≈ 25 µg/mL).

`CC1CCCC(NC(=O)CSc2nc3ccccc3[nH]2)C1` (stereo not drawn) displayed an MIC of more than 33 µM. Then `C[C@H](NC(=O)CSc1nc2ccccc2[nH]1)C1CCCCC1`, with more than 31.5 µM; and `C[C@H](NC(=O)CSc1nc2ccccc2c(=O)[nH]1)C1CCCCC1`, with more than 28.9 µM; and `O=C(CSc1nc2ccccc2[nH]1)Nc1ccc2c(c1)CCC2`, with more than 29.6 µM. Then `O=C(CSc1nc2ccccc2[nH]1)NCc1ccccc1`, with more than 33.6 µM; and `O=C(CSc1nc2ccccc2[nH]1)Nc1ccc2ccccc2c1`, with more than 75 µM. `C[C@H]1CC[C@H](NC(=O)CSc2nc3ccccc3[nH]2)CC1` came in with an MIC of 16.5 µM (≈ 5.01 µg/mL). With `O=C(CSc1nc(O)c2ccccc2n1)Nc1ccc([N+](=O)[O-])cc1` the figure was more than 28.1 µM; with `NNC(=O)c1ccncc1` [ISONIAZID], 2.9 µM (≈ 0.398 µg/mL).

In turn, `O=C(CSc1nc2ccccc2c(=O)[nH]1)Nc1ccccc1` gave a minimal inhibitory concentration (MIC) of more than 32.1 µM.
